Active and inactive are the calls of the source. The rule behind the calls is not given here.
Tests used:
[1] = target: T1, DNA topoisomerase 1 (Homo sapiens) (UniProt P11387); assay: Inhibition of human topoisomerase 1-mediated relaxation of supercoiled pBR322 DNA at 250 uM after 30 mins by agarose gel electrophoresis
T1 sequence (whole entry): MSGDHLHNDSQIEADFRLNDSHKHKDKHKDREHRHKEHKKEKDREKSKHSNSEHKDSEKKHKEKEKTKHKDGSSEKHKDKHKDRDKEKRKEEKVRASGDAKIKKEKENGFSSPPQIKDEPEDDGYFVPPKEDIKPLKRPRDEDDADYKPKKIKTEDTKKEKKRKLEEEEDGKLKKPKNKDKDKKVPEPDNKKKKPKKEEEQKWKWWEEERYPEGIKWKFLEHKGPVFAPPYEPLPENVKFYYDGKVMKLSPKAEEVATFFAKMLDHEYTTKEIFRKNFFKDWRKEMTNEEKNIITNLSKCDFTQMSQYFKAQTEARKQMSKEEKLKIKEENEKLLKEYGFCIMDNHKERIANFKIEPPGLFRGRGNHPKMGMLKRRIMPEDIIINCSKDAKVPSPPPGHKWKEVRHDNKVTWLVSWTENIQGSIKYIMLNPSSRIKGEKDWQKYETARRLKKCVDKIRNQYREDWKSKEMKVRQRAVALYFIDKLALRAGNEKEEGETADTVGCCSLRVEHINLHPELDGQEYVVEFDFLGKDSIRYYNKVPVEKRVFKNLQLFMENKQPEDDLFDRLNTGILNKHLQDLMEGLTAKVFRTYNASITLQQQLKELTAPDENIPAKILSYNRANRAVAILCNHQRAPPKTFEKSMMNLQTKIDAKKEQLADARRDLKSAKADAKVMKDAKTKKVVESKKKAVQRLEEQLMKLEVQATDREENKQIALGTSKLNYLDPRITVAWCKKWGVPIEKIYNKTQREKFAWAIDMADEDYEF

[2] = Antitumor against human GLC82 cells assessed as cell survival after 48 hrs by MTT assay; type: functional, cell-based; conditions: GLC82, 48 h
How it was run: (§1)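 1 × 10^4 cells per well plated and left overnight, then exposed to compound at 0–100 μM for 48 h. Per well, 20 μl of 5 mg/ml MTT added, then incubated 4 h at 37 °C. Untransformed MTT removed, formazan dissolved in DMSO, absorbance read at 570 nm, and IC50 derived. Modified Mosmann method.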

[3] = Antitumor against human CNE2 cells assessed as cell survival after 48 hrs by MTT assay; type: functional, cell-based; conditions: CNE-2, 48 h; how it was run: as §1
[4] = target: T2, DNA topoisomerase 2-alpha (Homo sapiens, UniProt P11388); assay: Ratio IC50 of etoposide to IC50 of compound for human topoisomerase 2 alpha
T2 sequence (P11388 whole entry): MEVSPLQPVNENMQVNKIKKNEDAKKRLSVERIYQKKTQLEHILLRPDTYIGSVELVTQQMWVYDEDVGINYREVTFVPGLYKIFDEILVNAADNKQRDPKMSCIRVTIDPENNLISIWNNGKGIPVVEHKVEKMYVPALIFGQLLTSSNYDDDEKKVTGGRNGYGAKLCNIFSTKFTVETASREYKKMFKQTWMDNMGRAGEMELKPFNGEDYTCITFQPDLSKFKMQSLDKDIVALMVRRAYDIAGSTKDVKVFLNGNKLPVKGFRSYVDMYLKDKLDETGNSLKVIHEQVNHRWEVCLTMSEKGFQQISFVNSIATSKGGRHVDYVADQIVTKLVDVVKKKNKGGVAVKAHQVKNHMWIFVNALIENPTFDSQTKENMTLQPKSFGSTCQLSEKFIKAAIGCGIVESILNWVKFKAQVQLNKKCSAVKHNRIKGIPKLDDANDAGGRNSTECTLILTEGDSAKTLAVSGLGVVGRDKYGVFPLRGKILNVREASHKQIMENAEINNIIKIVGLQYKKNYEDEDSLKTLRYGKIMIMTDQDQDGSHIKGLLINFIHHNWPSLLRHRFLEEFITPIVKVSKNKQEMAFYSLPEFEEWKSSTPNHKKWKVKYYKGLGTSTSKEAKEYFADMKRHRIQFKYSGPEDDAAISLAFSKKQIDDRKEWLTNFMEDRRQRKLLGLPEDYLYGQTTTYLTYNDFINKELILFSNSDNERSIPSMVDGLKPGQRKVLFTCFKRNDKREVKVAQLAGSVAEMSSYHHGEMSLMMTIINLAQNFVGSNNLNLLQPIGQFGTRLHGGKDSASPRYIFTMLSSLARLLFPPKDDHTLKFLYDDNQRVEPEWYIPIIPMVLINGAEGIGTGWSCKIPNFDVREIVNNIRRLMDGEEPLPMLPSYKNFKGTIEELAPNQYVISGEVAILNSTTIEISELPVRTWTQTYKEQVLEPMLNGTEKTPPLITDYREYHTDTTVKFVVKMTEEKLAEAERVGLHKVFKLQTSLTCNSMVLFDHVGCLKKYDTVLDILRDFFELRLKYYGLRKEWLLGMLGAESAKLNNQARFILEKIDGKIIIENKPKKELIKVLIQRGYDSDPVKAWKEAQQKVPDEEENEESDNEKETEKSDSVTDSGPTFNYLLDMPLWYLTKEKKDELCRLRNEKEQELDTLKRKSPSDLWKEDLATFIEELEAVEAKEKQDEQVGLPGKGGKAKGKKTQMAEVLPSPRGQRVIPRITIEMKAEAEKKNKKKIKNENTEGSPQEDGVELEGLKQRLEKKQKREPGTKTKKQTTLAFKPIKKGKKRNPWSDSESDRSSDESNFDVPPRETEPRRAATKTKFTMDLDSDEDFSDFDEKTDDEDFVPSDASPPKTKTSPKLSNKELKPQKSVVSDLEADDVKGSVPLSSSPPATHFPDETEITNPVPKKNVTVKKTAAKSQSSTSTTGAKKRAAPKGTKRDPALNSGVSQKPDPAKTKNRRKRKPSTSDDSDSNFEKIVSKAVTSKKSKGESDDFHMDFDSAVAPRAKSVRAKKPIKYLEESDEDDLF
How it was run: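 Human topo IIα relaxation of 0.2 μg pBR322 in Tris pH 8.0 buffer with 5 mM ATP, using 1 U enzyme for 30 min at 37 °C, read on agarose gel.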

[5] = target: T2, DNA topoisomerase 2-alpha; assay: Inhibition of human topoisomerase 2 alpha-mediated relaxation of supercoiled pBR322 DNA after 30 mins by agarose gel electrophoresis
How it was run: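 Compound added at constant solvent volume. Started with 1 U human topo IIα, 30 min at 37 °C. Stopped with sarkosyl/bromophenol blue/glycerol buffer. Read on 1% agarose TAE gel, ethidium-stained, imaged under UV.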

[6] = target: Telomerase reverse transcriptase (Homo sapiens) (UniProt O14746); assay: Inhibition of telomerase in human K562 cells at 20 uM using telo TAGGG telomerase PCR ELISA; type: cell-based
Telomerase reverse transcriptase (Homo sapiens), sequence (O14746 whole entry): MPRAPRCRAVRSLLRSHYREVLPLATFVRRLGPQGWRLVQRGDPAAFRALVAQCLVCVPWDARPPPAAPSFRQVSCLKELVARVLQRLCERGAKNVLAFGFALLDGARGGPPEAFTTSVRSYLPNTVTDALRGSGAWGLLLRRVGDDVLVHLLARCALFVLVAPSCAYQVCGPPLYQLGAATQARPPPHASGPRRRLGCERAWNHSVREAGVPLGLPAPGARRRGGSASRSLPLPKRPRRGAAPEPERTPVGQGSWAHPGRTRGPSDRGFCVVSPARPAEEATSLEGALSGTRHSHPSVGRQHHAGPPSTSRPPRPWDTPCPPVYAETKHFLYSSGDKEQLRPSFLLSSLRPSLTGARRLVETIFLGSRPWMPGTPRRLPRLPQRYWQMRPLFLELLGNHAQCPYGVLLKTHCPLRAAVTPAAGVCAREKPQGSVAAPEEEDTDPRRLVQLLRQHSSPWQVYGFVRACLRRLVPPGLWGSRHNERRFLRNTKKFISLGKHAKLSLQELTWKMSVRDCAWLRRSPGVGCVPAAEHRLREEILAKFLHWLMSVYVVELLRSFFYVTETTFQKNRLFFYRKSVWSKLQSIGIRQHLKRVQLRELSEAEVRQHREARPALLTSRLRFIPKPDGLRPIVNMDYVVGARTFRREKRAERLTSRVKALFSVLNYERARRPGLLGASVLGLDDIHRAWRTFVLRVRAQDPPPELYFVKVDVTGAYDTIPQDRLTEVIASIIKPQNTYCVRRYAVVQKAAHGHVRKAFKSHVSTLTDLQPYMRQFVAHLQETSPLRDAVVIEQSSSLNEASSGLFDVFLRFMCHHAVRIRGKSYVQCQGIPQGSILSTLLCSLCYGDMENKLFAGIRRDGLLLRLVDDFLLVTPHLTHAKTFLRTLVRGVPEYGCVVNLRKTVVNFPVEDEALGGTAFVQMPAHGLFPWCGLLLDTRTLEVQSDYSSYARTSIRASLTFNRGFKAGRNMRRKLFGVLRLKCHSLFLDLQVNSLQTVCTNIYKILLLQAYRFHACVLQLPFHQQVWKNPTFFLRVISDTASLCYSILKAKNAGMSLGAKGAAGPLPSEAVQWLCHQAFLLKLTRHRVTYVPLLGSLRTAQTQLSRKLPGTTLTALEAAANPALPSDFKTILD
How it was run: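 TRAP-based kit with non-radioactive ELISA read-out, run on K562 human leukemia cells per the manufacturer's instructions.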

[7] = system: Ehrlich; assay: Inhibition of DNA primase in mouse EAC cells assessed as incorporation of [3H]dATP to […] template at 100 uM after 1 hr by scintillation counting; type: cell-based
How it was run: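 DNA primase isolated from Ehrlich ascites carcinoma cells grown in culture.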

Row | inhibition [1] | Ratio IC50 [4] | IC50 [5] [µM] | inhibition [6] [%] | Structure (SMILES) | IC50 [2] [µM] | IC50 [3] [µM] | inhibition [7] [%]
1 | Active | – | – | – | O=C1C(=O)c2cccc3c2C(=C1Cl)OCC3(O)Cc1ccccc1 (stereo unspecified) | 2.75 | 6.34 | –
2 | Active | – | – | – | O=C1C(=O)c2cccc3c2C(=C1Cl)OC=C3c1ccccc1 | 40.2 | 33.3 | –
3 | Active | – | – | – | O=C1C(=O)c2cccc3c2C(=C1Cl)OCC3(O)c1ccccc1 (stereo unspecified) | 5.63 | 2.87 | –
4 | Active | 12 | 4.88 | – | O=C1C=C2OCC(O)(Cc3ccccc3)c3cccc(c32)C1=O (stereo unspecified) | 3.82 | 4.47 | –
5 | Active | – | – | – | CCCC1(O)COC2=C(Cl)C(=O)C(=O)c3cccc1c32 (stereo unspecified) | 7.93 | 3.59 | –
6 | Active | – | – | – | C=CCC1(O)COC2=C(Cl)C(=O)C(=O)c3cccc1c32 (stereo unspecified) | 5.33 | 3.54 | –
7 | inactive | 32 | 1.88 | 22 | CC1COC2=CC(=O)C(=O)c3cccc1c32 (stereo unspecified) | 1.77 | 2.05 | 29
8 | Active | – | – | – | O=C1C=C2OC=C(c3ccc(F)cc3)c3cccc(c32)C1=O | 3.21 | 16 | –
9 | Active | – | – | – | O=C1C=C2OCC(O)(c3ccccc3)c3cccc(c32)C1=O (stereo unspecified) | 5.33 | 3.18 | –
10 | Active | – | – | – | CC1=COC2=C(C)C(=O)C(=O)c3c(C)ccc1c32 [MANSONONE F] | 15.5 | 27.3 | –
11 | Active | – | – | – | O=C1C=C2OC=C(Cc3ccccc3)c3cccc(c32)C1=O | 2.88 | 6.52 | –
12 | Active | – | – | – | O=C1C(=O)c2cccc3c2C(=C1Cl)OCC3(O)c1ccc(F)cc1 (stereo unspecified) | 9.74 | 13.5 | –
13 | Active | 39 | 1.54 | – | C=CCC1=COC2=C(Cl)C(=O)C(=O)c3cccc1c32 | 3.77 | 5.2 | –
14 | Active | – | – | – | CCCC1=COC2=C(Cl)C(=O)C(=O)c3cccc1c32 | 2.15 | 3.93 | –
15 | Active | – | – | – | CC1(O)COC2=C(Cl)C(=O)C(=O)c3cccc1c32 (stereo unspecified) | 11.3 | 8.12 | –
16 | Active | – | – | – | O=C1C(=O)c2cccc3c2C(=C1Cl)OC=C3c1ccc(F)cc1 | 31.3 | 27.5 | –
17 | Active | – | – | – | CC1(OC(=O)c2ccccc2)COC2=C(Cl)C(=O)C(=O)c3cccc1c32 (stereo unspecified) | 10.8 | 8.05 | –
18 | Active | – | – | – | O=C1C=C2OC=C(c3ccccc3)c3cccc(c32)C1=O | 3.68 | 9.19 | –
19 | Active | – | – | – | O=C1C=C2OCC(O)(c3ccc(F)cc3)c3cccc(c32)C1=O (stereo unspecified) | 6.63 | 9.76 | –
20 | Active | – | – | – | O=C1C(=O)c2cccc3c2C(=C1Cl)OC=C3Cc1ccccc1 | 21.6 | 21.5 | –

The next lines start with the molecule.

Row | Structure (SMILES) | inhibition [1] | Ratio IC50 [4] | IC50 [5] [µM] | inhibition [6] [%] | IC50 [2] [µM] | IC50 [3] [µM] | inhibition [7] [%]
21 | CC1(O)COC2=CC(=O)C(=O)c3cccc1c32 (stereo unspecified) | – | – | – | – | 19.2 | 17.3 | –
22 | COc1ccc(C(=O)COC2=C(C)C(=O)C(=O)c3ccccc32)cc1 | – | – | – | – | 44.3 | 30.4 | –
23 | O=C1C=C2OCCc3cccc(c32)C1=O | – | – | – | – | 5.32 | 4.83 | –
24 | c1ccc(-c2nc3cc4c5c(cccc5c3o2)CCO4)cc1 | – | – | – | – | > 50 | > 50 | –
25 | CC1=C(OCC#N)c2ccccc2C(=O)C1=O | – | – | – | – | 39.2 | 39.5 | –
26 | CC[C@@]1(O)C(=O)OCc2c1cc1n(c2=O)Cc2cc3cc(O)ccc3nc2-1 [HYDROXYCAMPTOTHECIN] | – | – | – | – | 0.23 | 1.04 | –
27 | c1ccc2nc3c(cc4c5c(cccc53)CCO4)nc2c1 | – | – | – | – | > 50 | > 50 | –
28 | O=C1C=C2OCCc3cccc(c32)/C1=N/O | – | – | – | – | 42.8 | 5.7 | –
29 | C=CCOC1=C(C)C(=O)C(=O)c2ccccc21 | – | – | – | – | > 50 | > 50 | –
30 | O=C1/C(=N\O)C=C2OCCc3cccc1c32 | – | – | – | – | > 50 | > 50 | –
31 | CC1=C(OCC(=O)c2ccc(C)c(C)c2)c2ccccc2C(=O)C1=O | – | – | – | – | > 50 | > 50 | –
32 | CC(=O)COC1=C(C)C(=O)C(=O)c2ccccc21 | – | – | – | – | > 50 | > 50 | –
33 | CC1=C(OCC(=O)c2ccc(Cl)cc2)c2ccccc2C(=O)C1=O | – | – | – | – | > 50 | 30.4 | –
34 | c1cc2c3c(cc4nccnc4c3c1)OCC2 | – | – | – | – | > 50 | > 50 | –
